Experimental data: ChEMBL document CHEMBL5055621, “Synthesis and Characterization of the Novel Rodent-Active and CNS-Penetrant P2X7 Receptor Antagonist Lu AF27139” (J Med Chem, 2021); call rule not given here

Legend:
[1] = test system: THP-1; test: Antiinflammatory activity against human THP-1 cells assessed as reduction in LPS and BzATP-induced IL-1beta release measured after 50 mins by microplate reader; type: functional, cell-based; conditions: THP-1, 50 min
How it was run: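 THP-1 cells were differentiated with IFN-γ 10 ng/mL for 48 h and primed with LPS (100 ng/mL final) for 3.5 h at 10k cells/well. Compound was added for 20 min, then BzATP (1 mM final) for 30 min at 37 °C. Supernatant IL-1β was read by human AlphaLISA.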

[2] = biological target: T1, Cytochrome P450 1A2 (Homo sapiens, UniProt P05177); test: Inhibition of CYP1A2 (unknown origin) upto 25 uM; type: ADME
T1 sequence (P05177 whole entry): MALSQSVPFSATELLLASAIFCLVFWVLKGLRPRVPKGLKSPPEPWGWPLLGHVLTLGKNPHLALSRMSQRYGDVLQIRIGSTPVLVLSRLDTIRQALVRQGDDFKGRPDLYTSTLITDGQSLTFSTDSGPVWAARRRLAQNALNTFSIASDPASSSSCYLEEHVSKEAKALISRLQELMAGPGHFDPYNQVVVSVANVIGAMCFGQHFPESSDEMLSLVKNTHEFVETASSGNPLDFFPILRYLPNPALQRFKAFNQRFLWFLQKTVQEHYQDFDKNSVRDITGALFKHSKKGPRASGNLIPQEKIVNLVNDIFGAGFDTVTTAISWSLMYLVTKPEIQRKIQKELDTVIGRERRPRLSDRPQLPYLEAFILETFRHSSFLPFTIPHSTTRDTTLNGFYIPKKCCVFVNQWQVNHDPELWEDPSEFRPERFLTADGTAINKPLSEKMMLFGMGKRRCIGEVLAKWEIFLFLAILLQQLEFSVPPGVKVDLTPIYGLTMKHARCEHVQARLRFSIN

[3] = biological target: Cytochrome P450 2C9 (Homo sapiens, UniProt P11712); test: Time dependent inhibition of CYP2C9 (unknown origin) upto 25 uM; type: ADME
[4] = biological target: T2, Cytochrome P450 2B6 (Homo sapiens, UniProt P20813); test: Time dependent inhibition of CYP2B6 (unknown origin) upto 25 uM; type: ADME
T2 sequence (P20813 whole entry): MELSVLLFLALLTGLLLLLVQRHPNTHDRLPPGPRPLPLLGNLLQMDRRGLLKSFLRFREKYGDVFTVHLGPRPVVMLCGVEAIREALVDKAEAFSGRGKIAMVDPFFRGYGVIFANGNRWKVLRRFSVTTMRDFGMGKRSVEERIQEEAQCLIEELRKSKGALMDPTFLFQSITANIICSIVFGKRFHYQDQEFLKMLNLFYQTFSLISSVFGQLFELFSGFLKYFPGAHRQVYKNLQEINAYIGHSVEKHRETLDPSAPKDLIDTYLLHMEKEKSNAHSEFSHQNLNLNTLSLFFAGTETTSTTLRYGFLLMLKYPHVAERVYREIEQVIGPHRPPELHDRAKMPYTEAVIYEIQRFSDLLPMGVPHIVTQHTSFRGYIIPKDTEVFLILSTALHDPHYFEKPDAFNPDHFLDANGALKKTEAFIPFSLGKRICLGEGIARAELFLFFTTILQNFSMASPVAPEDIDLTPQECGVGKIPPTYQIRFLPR

[5] = Volume of distribution at steady state in rat at 1 mg/kg, iv and 2 mg/kg, po; type: ADME, organism-based; conditions: in vivo
How it was run: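 Plasma concentration–time profiles were obtained in rats after an iv dose of 1 mg/kg and a po dose of 2 mg/kg. Parameters were estimated by noncompartmental analysis. In vivo work used male Sprague–Dawley rats of 150−200 g unless noted otherwise.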

[6] = Free plasma concentration in rat at 30 mg/kg, po after 1 hr by ex vivo equilibrium dialysis; type: ADME, organism-based
How it was run: (§1)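 Male Sprague–Dawley rats were dosed orally at 1–100 mg/kg, and total plasma concentration was measured at 1 and 2 h. This was multiplied by fraction unbound from ex vivo equilibrium dialysis; mean ± SEM, n = 3 animals.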

[7] = Free plasma concentration in rat at 3 mg/kg, po after 2 hrs by ex vivo equilibrium dialysis; type: ADME, organism-based; how it was run: as §1
[8] = test system: Rattus norvegicus; test: Reduction in LPS/BzATP-induced IL-1beta release in icv dosed Sprague-Dawley rat frontal cortex assessed as minimal effective dose pretreated 1 hr before BzATP stimulus; type: functional; conditions: read-out: MED
How it was run: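 Rats and mice with frontal cortex microdialysis probes and a lateral ventricle cannula received icv LPS (rat 3 μg/5 μL; mouse 0.1 μg/3 μL), and 1 h later oral compound in 20% HP-β-cyclodextrin. BzATP icv (rat 50 μg; mouse 5 μg) followed 1 h later.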

[9] = biological target: T3, Potassium voltage-gated channel subfamily KQT member 1 (Homo sapiens, UniProt P51787); test: Inhibition of human KCNQ1 at 10 uM
T3 sequence (P51787 whole entry): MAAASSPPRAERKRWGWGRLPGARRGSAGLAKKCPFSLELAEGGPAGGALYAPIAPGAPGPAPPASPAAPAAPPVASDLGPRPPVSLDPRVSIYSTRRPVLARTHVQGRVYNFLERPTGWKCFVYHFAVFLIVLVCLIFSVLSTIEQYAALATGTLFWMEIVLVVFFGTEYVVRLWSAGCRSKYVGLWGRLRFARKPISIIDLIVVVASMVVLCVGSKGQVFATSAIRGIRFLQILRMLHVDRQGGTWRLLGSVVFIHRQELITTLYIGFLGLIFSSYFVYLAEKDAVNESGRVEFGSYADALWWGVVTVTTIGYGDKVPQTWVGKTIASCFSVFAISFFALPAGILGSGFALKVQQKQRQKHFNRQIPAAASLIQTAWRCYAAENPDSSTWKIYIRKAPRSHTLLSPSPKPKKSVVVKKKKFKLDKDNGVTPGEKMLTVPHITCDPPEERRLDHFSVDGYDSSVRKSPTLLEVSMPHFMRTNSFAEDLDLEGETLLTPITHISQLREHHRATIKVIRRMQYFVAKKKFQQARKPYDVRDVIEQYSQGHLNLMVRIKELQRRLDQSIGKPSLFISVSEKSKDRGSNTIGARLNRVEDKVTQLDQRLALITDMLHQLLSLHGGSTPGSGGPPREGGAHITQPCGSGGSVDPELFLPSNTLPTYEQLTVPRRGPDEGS
How it was run: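 Human Nav1.5, Cav1.2 and KCNQ1/minK channels were tested at 10 μM.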

[10] = test system: Mus musculus; test: Toxicity in C57BL/6NCrl mouse assessed as histological changes up to 100 mg/kg, po bid by 14 days exploratory toxicology study; type: organism-based; conditions: in vivo, 336 h, time 14 day
How it was run: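 Exploratory 14-day repeat oral toxicity study in mice with dosing twice daily (bid) up to 100 mg/kg. Endpoints were macroscopic pathology, histology and hematology.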

[11] = Cmax in male rat at 3 mg/kg, po after 7 days; type: ADME, organism-based; design: dose 3 mg/kg, time 7 day, route po; conditions: in vivo
[12] = Tmax in female mouse at 100 mg/kg, po after 14 days; conditions: in vivo

Cytochrome P450 2C9, sequence (P11712 whole entry): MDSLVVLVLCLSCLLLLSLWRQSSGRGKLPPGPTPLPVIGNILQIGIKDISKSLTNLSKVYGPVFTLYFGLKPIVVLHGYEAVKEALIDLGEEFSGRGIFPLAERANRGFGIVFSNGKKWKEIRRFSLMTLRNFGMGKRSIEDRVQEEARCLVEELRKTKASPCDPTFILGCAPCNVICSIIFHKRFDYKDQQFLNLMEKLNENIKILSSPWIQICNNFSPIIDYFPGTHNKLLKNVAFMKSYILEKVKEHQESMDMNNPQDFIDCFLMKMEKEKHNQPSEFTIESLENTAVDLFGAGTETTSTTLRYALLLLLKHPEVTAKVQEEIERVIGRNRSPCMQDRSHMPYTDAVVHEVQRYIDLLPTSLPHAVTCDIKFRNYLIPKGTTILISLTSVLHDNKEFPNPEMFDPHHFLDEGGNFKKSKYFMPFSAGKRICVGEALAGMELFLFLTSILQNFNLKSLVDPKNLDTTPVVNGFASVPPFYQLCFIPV

Structure (SMILES): O=C(NC[C@H](c1ccc(Cl)cc1)N1CCOCC1)c1sc(-c2ncccn2)nc1C(F)(F)F
- IC50 [1]: 38 nM
- inhibition (INH) [2]: Not Active
- TDI [3]: Not Active
- TDI [4]: Not Active
- Vdss [5]: 0.95 L/kg
- Cp(f) [6]: 414 nM
- Cp(f) [7]: 91.4 nM
- minimal effective dose [8]: 3 mg/kg
- inhibition (INH) [9]: Not Active
- Activity [10]: Non-Toxic
- Cmax [11]: 4640 nM
- Tmax [12]: 1 h
